Key:
[1] = Half life in human plasma at 1 uM by LC-MS/MS analysis; format: ADME, cell-free
Procedure, shortened: (§1)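 Compound at 1 μM in pooled heparinized plasma of the stated species, 37 °C, sampled at 0, 10, 30, 60 and 150 min. Proteins precipitated with 5 volumes of cold acetonitrile containing internal standard. Remaining compound quantified by LC-MS/MS to give half-life.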

[2] = Cytotoxicity against HEK293 cells after 24 hrs; format: cell-based; conditions: human, read-out: LC50
Procedure, shortened: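 HEK 293 cells seeded at 2 × 10⁵ cells per well; compounds added 24 h after seeding at 1% final DMSO. Living cell mass determined after 24 h incubation; LC₅₀ calculated. Doxorubicin positive control, rifampicin negative control. Mean of more than three repeats.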

[3] = Half life in rat plasma at 1 uM by LC-MS/MS analysis; format: ADME, cell-free; procedure, shortened: as §1
[4] = Half life in human liver S9 fraction at 1 uM by LC-MS/MS analysis; format: ADME, subcellular
Procedure, shortened: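 Pooled human liver S9 fraction, 1 mg/mL, with 2 mM NADPH regenerating system, 1 mM UDPGA and 0.1 mM PAPS (phase I and II). Compound at 1 μM, 37 °C, sampled at 0, 5, 15 and 60 min. Stopped with cold acetonitrile containing internal standard. Remaining compound measured by LC-MS/MS and used to derive t1/2. Mean of more than three repeats.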

[5] = target: Cytochrome P450 3A4 (Homo sapiens, UniProt P08684); assay: Inhibition of CYP3A4 (unknown origin) using 7-benzyloxy trifluoromethylcoumarin as substrate; format: ADME
Procedure, shortened: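 Commercial CYP3A4/BFC inhibitor screening kit with 7-benzyloxy-trifluoromethylcoumarin as substrate at 50 μM, run per the kit instructions. IC50 determined.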

[6] = target: T1, CYP19 (aromatase) (Homo sapiens, UniProt P11511); assay: Inhibition of microsomal CYP19 in human placenta using [1beta-3H]-androstenedione as substrate at 2 uM by 3H2O method relative to control; conditions: placental microsomes, probe [1beta-3H]-androstenedione
T1 sequence (P11511 whole entry): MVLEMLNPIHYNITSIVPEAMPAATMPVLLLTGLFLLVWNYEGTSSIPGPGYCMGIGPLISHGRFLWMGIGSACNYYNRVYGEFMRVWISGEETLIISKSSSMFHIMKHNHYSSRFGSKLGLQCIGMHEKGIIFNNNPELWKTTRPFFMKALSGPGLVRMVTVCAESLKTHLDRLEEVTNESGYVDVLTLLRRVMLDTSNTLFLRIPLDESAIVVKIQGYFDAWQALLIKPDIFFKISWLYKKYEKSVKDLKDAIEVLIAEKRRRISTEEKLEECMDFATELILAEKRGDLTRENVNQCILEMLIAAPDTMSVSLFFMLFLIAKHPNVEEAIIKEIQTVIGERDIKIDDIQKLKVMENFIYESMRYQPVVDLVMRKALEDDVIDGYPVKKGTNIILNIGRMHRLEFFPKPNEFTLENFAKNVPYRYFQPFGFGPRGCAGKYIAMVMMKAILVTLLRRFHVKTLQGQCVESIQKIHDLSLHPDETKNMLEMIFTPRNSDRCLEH
Procedure, shortened: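 Human placental microsomes as the CYP19 source, with [1β-3H]androstenedione at 500 nM. Activity read by 3H2O release. Compound at 2 μM. Percent inhibition is the mean of at least three experiments (deviations <25%); values ≤5% are not significant.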

[7] = species on record: Homo sapiens; assay: Selectivity factor, ratio of IC50 for human CYP11B2 to IC50 for human CYP11B1
Procedure, shortened: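 V79MZh hamster fibroblasts expressing human CYP11B1 or CYP11B2 were incubated with [1,2-3H]-11-deoxycorticosterone (100 nM) plus inhibitor at a range of concentrations. […] The selectivity factor is IC50(CYP11B2)/IC50(CYP11B1).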

[8] = target: T2, Cytochrome P450 11B2, mitochondrial (Homo sapiens, UniProt P19099); assay: Inhibition of human CYP11B2 expressed in hamster V79MZh cells using [1,2-3H]-11-deoxycorticosterone as substrate; format: cell-based
T2 sequence (P19099 whole entry): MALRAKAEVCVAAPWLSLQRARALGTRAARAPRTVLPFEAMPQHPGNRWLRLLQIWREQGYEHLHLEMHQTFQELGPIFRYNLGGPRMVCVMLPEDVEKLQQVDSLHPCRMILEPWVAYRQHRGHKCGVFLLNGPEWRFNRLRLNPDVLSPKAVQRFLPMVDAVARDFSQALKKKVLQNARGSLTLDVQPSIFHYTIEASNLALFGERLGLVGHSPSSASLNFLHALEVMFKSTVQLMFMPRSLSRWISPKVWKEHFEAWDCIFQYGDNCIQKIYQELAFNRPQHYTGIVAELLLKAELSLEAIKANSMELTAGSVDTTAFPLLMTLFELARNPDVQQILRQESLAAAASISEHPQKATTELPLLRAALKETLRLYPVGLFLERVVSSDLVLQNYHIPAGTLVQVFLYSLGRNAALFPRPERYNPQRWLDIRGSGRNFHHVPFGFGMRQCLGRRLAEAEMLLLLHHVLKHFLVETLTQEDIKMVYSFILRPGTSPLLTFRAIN
Procedure, shortened: (§2)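 V79MZh hamster fibroblasts expressing human CYP11B1 or CYP11B2 were incubated with [1,2-3H]-11-deoxycorticosterone (100 nM) plus inhibitor at a range of concentrations. The selectivity factor is IC50(CYP11B2)/IC50(CYP11B1).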

[9] = target: T3, Cytochrome P450 11B1, mitochondrial (Homo sapiens, UniProt P15538); assay: Inhibition of human CYP11B1 expressed in hamster V79MZh cells using [1,2-3H]-11-deoxycorticosterone as substrate; format: cell-based; procedure, shortened: as §2
T3 sequence (P15538 whole entry): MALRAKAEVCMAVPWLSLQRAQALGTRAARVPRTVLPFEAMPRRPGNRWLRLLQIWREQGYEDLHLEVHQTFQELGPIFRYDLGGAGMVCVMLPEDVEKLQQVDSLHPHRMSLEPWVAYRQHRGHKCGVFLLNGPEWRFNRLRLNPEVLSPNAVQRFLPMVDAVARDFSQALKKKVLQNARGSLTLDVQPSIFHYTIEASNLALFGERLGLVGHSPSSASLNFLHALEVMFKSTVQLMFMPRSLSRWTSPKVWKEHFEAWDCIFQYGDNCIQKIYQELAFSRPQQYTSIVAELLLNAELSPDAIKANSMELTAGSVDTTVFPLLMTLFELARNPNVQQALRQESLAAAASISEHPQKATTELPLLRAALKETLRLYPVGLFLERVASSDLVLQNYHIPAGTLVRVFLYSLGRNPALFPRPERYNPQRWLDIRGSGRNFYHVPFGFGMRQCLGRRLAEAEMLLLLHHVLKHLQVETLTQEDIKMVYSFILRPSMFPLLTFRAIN

[10] = Half life in rat liver S9 fraction at 1 uM by LC-MS/MS analysis; format: ADME, subcellular
Procedure, shortened: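 Test compound at 1 μM with 1 mg/mL pooled rat liver S9, 2 mM NADPH regenerating system, 1 mM UDPGA and 0.1 mM PAPS (phase I and II), 37 °C. Sampled at 0, 5, 15 and 60 min and quenched with 2 volumes of cold acetonitrile containing internal standard. Remaining compound measured by LC-MS/MS to give t1/2 and CLint; mean of more than three repeats.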

Chain of Cytochrome P450 3A4 (P08684 whole entry): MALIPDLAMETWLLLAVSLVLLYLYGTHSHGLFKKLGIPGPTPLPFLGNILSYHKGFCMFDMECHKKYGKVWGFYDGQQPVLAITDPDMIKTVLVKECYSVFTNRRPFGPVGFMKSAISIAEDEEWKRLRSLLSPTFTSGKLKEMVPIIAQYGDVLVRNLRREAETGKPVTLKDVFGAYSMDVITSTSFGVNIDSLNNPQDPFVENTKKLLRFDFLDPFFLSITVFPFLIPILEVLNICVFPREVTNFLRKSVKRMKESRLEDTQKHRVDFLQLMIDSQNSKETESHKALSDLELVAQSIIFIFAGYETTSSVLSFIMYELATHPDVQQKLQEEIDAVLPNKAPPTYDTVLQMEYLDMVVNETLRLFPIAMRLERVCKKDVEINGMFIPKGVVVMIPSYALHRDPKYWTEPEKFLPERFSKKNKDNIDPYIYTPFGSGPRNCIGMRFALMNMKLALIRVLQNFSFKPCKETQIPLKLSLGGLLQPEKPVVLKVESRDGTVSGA

SMILES: Cc1cncc(Cc2ccc(-c3ccccc3)nc2)c1
- half-life at 1 µM [1]: > 2.5 h
- CC50 at 24 h [2]: 61400 nM
- half-life at 1 µM [3]: > 2.5 h
- half-life at 1 µM [4]: > 2.5 h
- IC50 [5]: 1100 nM
- inhibition at 2 µM [6]: 1%
- Ratio IC50 [7]: 15.1
- IC50 [8]: 33 nM
- IC50 [9]: 2 nM
- half-life at 1 µM [10]: 0.267 h
